In ChEMBL document CHEMBL3046065, “Metabolites of the fungistatic agent 2β-methoxyclovan-9α-ol by Macrophomina phaseolina” (J Agric Food Chem, 2011):

How the values were obtained:
Botrytis cinerea = assay: Antifungal activity against Botryotinia fuckeliana KUCC 869 assessed as growth inhibition at 200 ug/ml at 27 to 29 degC after 7 days by agar tube dilution method; type: functional; conditions: KUCC 869, 168 h, read-out: GI
In short: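 Agar tube dilution against B. cinerea isolated from infected strawberries. Compounds were taken from 1 mg/mL DMSO stocks into unsolidified Sabouraud agar at 200 μg/mL final. The agar was set as slants and inoculated with 4 mm plugs from 7-day-old culture, then incubated 7 days at 27–29 °C. Linear growth (mm) was measured and % inhibition calculated against control. Miconazole served as standard.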

Macrophomina phaseolina [1] = assay: Drug metabolism in Macrophomina phaseolina KUCC 730 assessed as transformation to oxidative metabolite, clovan-2-beta, 9-beta, 13-triol at 600 mg at 29 degC after 6 days by TLC analysis; type: ADME, organism-based; conditions: in vivo, 144 h
In short: (§1)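 Fungus kept on Sabouraud dextrose agar slants at 4 °C. Medium per 3 L water: glucose 30 g, peptone 15 g, yeast extract 15 g, KH2PO4 15 g, NaCl 15 g, glycerol 30 mL. Adjusted to pH 7.0 and autoclaved. Substrate in acetone, 20 mg per 100 mL flask, added to 24 h stage II cultures. Shaken at 200 rpm, 29 °C, 6 days. Daily TLC monitoring. Substrate-only and fungus-only controls were run.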

Macrophomina phaseolina [2] = assay: Drug metabolism in Macrophomina phaseolina KUCC 730 assessed as transformation to oxidative metabolite, 2-beta-methoxyclovan-9-alpha-13-diol at 600 mg at 29 degC after 6 days by TLC analysis; type: ADME, organism-based; conditions: in vivo, 144 h; in short: as §1
Macrophomina phaseolina [3] = assay: Drug metabolism in Macrophomina phaseolina KUCC 730 assessed as transformation to oxidative metabolite, clovan-2-beta, 13-diol-9-one at 600 mg at 29 degC after 6 days by TLC analysis; type: ADME, organism-based; conditions: in vivo, 144 h; in short: as §1
Macrophomina phaseolina [4] = assay: Drug metabolism in Macrophomina phaseolina KUCC 730 assessed as transformation to oxidative metabolite, clovan-2-beta, 9-alpha-diol at 600 mg at 29 degC after 6 days by TLC analysis; type: ADME, organism-based; conditions: in vivo, 144 h; in short: as §1
Macrophomina phaseolina [5] = assay: Drug metabolism in Macrophomina phaseolina KUCC 730 assessed as transformation to oxidative metabolite, clovan-2-beta, 9-beta-diol at 600 mg at 29 degC after 6 days by TLC analysis; type: ADME, organism-based; conditions: in vivo, 144 h; in short: as §1
Macrophomina phaseolina [6] = assay: Drug metabolism in Macrophomina phaseolina KUCC 730 assessed as transformation to oxidative metabolite, 2-beta-methoxyclovan-9-one at 600 mg at 29 degC after 6 days by TLC analysis; type: ADME, organism-based; conditions: in vivo, 144 h; in short: as §1

| Compound | inhibition of growth at 200 µg/mL (Botrytis cinerea) | also measured |
| --- | --- | --- |
| C[C@@]12CC[C@H]3[C@](C)(CO)C[C@H](O)[C@@]3(CC[C@@H]1O)C2 | 11% |  |
| C[C@@]12CC[C@H]3[C@](C)(CO)C[C@H](O)[C@@]3(CCC1=O)C2 | 8% |  |
| CO[C@H]1C[C@@](C)(CO)[C@@H]2CC[C@@]3(C)C[C@]12CC[C@H]3O | 17% |  |
| CC1(C)C[C@H](O)[C@]23CC[C@H](O)[C@@](C)(CC[C@@H]12)C3 | 32% |  |
| CO[C@H]1CC(C)(C)[C@@H]2CC[C@@]3(C)C[C@]12CCC3=O | 71% |  |
| CO[C@H]1CC(C)(C)[C@@H]2CC[C@@]3(C)C[C@]12CC[C@H]3O [2BETA-METHOXYCLOVAN-9ALPHA-OL] | 81% | Drug metabolism (Macrophomina phaseolina [1]): Active; Drug metabolism (Macrophomina phaseolina [2]): Active; Drug metabolism (Macrophomina phaseolina [3]): Active; Drug metabolism (Macrophomina phaseolina [4]): Active; Drug metabolism (Macrophomina phaseolina [5]): Active; Drug metabolism (Macrophomina phaseolina [6]): Active |
| CC1(C)C[C@H](O)[C@]23CC[C@@H](O)[C@@](C)(CC[C@@H]12)C3 [CLOVANEDIOL] | 59% |  |
